# KCNQ1 pot – potentiators or activators of KCNQ1 channel, primary screen, cell-based, thallium flux, high-throughput. Potassium voltage-gated channel subfamily KQT member 1 (Homo sapiens), P51787. CHO-K1 KCNQ1, thallium flux FluxOR fluorescence; stronger effect = higher value. B-score at 10 µM. actives 0.35% (n = 310,000);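 active = fluorescence ratio B-score, a plate-corrected score, at least three library SD, with initial intensity B-score within 5 SD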
#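 Schedule – 37 °C overnight plating, 90-min dark dye load, 20-min compound pretreatment · System – stable KCNQ1 CHO-K1 line · Probe or stimulus – thallium- and potassium-containing depolarizing buffer · Measured by – kinetic FluxOR fluorescence, 10 s baseline plus 110 s post-stimulus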
# KCNK9 inh – KCNK9 potassium channel inhibitors, primary screen, HEK293 cells, thallium flux; B-score at 10 µM; actives 1.2% (n = 310,000); Potassium channel subfamily K member 9 (Homo sapiens), Q9NPC2; FluxOR thallium flux fluorescence; stronger effect = lower value; AID 488922, 2010;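 active = ratio B-score over 3 SD below the library mean, with starting fluorescence within 5 SD of its mean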;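 note: negative B-score means less thallium flux so channel inhibition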
# Target sequence (Q9NPC2 whole entry, looked up): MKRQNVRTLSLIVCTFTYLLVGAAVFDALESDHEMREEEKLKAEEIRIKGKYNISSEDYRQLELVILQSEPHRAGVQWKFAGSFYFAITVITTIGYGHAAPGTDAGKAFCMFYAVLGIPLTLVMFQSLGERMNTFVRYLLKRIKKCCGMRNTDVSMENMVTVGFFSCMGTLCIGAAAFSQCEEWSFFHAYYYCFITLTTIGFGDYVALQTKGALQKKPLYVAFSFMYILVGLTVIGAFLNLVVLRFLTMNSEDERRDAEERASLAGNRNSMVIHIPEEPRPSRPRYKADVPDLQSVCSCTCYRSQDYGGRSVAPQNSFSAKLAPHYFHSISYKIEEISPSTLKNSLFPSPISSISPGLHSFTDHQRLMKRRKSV
# KCNQ1 inh – inhibitors of human KCNQ1 channel, primary screen, cell-based, thallium flux, high-throughput | Potassium voltage-gated channel subfamily KQT member 1 (Homo sapiens), P51787 | CHO-K1 KCNQ1, FluxOR thallium flux fluorescence; stronger effect = higher value | B-score at 10 µM | actives 1.3% (n = 310,000);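 active = compounds whose thallium flux B-score, printed positive for inhibition, exceeds three library SD while starting fluorescence stays within three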;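 note: channel opened by potassium depolarization with thallium stimulus after 20 min compound exposure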
# KCNK3 inh – human KCNK3 channel inhibitors, primary screen, CHO cells, FluxOR thallium flux, B-score. FluxOR fluorescence; stronger effect = lower value. B-score at 10 µM. Potassium channel subfamily K member 3 (Homo sapiens), O14649. actives 0.84% (n = 340,000);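 active = B-score under library mean minus 4 SD, starting fluorescence ratio at most library mean plus 5 SD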;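 note: more negative B-score means stronger inhibition of thallium flux through KCNK3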
# Target sequence (O14649 whole entry, looked up): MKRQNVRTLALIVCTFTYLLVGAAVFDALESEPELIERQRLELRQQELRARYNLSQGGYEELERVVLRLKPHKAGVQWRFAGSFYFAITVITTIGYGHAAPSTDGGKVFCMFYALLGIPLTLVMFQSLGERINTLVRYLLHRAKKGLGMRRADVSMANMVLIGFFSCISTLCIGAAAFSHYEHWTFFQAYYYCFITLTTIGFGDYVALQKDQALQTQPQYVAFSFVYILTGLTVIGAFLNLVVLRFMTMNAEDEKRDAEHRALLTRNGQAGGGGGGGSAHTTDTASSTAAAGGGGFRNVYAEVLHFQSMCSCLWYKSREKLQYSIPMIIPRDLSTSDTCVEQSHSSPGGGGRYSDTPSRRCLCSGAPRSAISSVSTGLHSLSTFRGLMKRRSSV
# hERG rescue – hERG rescue from dofetilide block, primary screen, cell-based, CHO-hERG, FluxOR thallium flux, dofetilide IC70; activation (rescue from dofetilide block), less the hit threshold, % at 10 µM; Voltage-gated inwardly rectifying potassium channel KCNH2 (Homo sapiens), Q12809; AID 1511, 2009; dofetilide IC70 present; actives 0.51% (n = 310,000);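 active = activation above the mean of controls blocked by dofetilide plus 5 SD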;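 note: thallium influx through hERG after potassium depolarization seen as dye fluorescence rise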
# KCNQ1 inh valid – KCNQ1 potassium channel inhibitors, confirmation, cell-based, Tl flux, duplicate; KCNQ1 cell line, FluxOR thallium flux fluorescence; actives 93% (n = 1,600); AID 588353, 2011; inhibition, % at 10 µM; shares compounds with KCNQ1 inh;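 active = primary screen active, with duplicate mean exceeding buffer control mean plus 3 SD of buffer wells, cut at about 28% in these data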;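 note: 0% = buffer control ratio and 100% = XE991 inhibitor control ratio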
# CHO Tl flux – thallium flux effects in parental CHO cells, counter-screen for KCNQ1 inhibitor project, cell-based, Tl flux | fluorescence ratio (Tl flux) at 10 µM | shares compounds with KCNQ1 inh | actives 21% (n = 1,600) | parental CHO-K1, FluxOR thallium flux fluorescence ratio; stronger effect = lower value; zero means no signal rise above baseline;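 active = mean of duplicate thallium-flux fluorescence ratios in parental host cells more than 5 SD below the buffer control mean, cut at about 0.38 in these data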;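 note: ratio is peak minus minimum fluorescence divided by baseline fluorescence; actives read low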
# KCNQ1 ephys val – KCNQ1 channel inhibitors, confirmation, orthogonal assay, cell-based, automated electrophysiology. shares compounds with KCNQ1 inh. KCNQ1-CHO cells, automated patch clamp current. calls only at 10 µM. actives 20% (n = 490). AID 624120, 2012;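 active = KCNQ1 current drop exceeding 3 SD of negative control wells, seen in both duplicate runs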;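 note: steady state current during a 2 s step from -80 to +40 mV; negative values mean current inhibition and positive values mean potentiation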
# KCNQ2 inh – KCNQ2 channel inhibition, selectivity assay for KCNQ1 inhibitor project, cell-based; shares compounds with KCNQ1 inh; KCNQ2 cells, FluxOR thallium flux fluorescence; inhibition, % at 10 µM; actives 71% (n = 1,600);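 active = mean percent inhibition of the KCNQ2 thallium signal more than 5 SD above the buffer-only control wells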;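 note: KCNQ2 expressed in CHO cells; 0% = buffer control wells and 100% = XE-991 inhibitor control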
# KCNQ1 KCNE1 spec – KCNQ1/KCNE1 channel inhibition, selectivity assay for KCNQ1 inhibitor project, CHO-K1 cells, thallium flux, FluxOR | shares compounds with KCNQ1 inh | FluxOR thallium flux fluorescence | inhibition, % at 10 µM | actives 77% (n = 1,600) | AID 652147, 2013;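 active = mean percent inhibition of duplicate wells above the buffer-only control mean plus 3 SD of those controls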;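 note: 0% = buffer only wells and 100% = XE-991 inhibitor control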
# KCNK9 inh conf – KCNK9 potassium channel inhibitors, confirmation, HEK293 cells, thallium flux, duplicate | FluxOR thallium flux fluorescence | AID 492992, 2010 | actives 43% (n = 4,900) | inhibition, % at 10 µM | shares compounds with KCNK9 inh;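 active = thallium signal inhibited by more than 5 SD of the compound-free buffer control wells, on both duplicate plates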;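 note: 0% = assay buffer control wells without compound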
# Kir21 sel – mouse Kir2.1 channel inhibition, confirmation, selectivity assay for KCNK9 modulator project, cell-based, HEK293, thallium flux; shares compounds with KCNK9 inh; actives 4% (n = 4,900); Kir2.1 cells, FluxOR thallium flux fluorescence; inhibition, % at 10 µM;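 active = thallium signal drop more than 5 SD beyond the mean of the no-compound control wells, seen in both duplicate plates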;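 note: signal is fluorescence rise after thallium addition divided by baseline fluorescence; plate controls were assay buffer only for no effect and full block by chlorpromazine control for full effect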
# HEK293 Tl ctr – thallium flux in non-induced HEK293 cells, confirmation, counter-screen for KCNK9 inhibitor project, cell-based, second counter screen, non-induced KCNK9-HEK293; shares compounds with KCNK9 inh; FluxOR thallium flux; inhibition, % at 10 µM; actives 40% (n = 4,900); AID 492997, 2010;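 active = thallium signal drop beyond 5 SD of the untreated control mean, on both duplicate plates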;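 note: plate controls were buffer only IC0 wells for no effect and SID17386958 at its maximal inhibitory level for full effect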
# KCNK3 inh conf – retest of human KCNK3 channel inhibitors, confirmation, CHO cells, FluxOR thallium flux, triplicate. shares compounds with KCNK3 inh. FluxOR fluorescence; 0% buffer, 100% carvedilol maximal block. ratio percent of control, % at 10 µM. actives 99% (n = 2,400). AID 651638, 2012;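 active = ratio percent of control, averaged over triplicates, above buffer control mean plus 5 SD, cut at about 64% in these data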;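 note: ratio is the fluorescence rise from min to max over baseline after thallium stimulus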
# KCNK3 noninduced – thallium flux inhibition in non-induced cells, primary screen, counter-screen for KCNK3 inhibitor project, cell-based, non-induced KCNK3 line, FluxOR thallium, triplicate. thallium flux ratio (lower = more inhibition) at 10 µM. non-induced KCNK3 parental cells; stronger effect = lower value. shares compounds with KCNK3 inh. actives 40% (n = 2,400);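 active = thallium flux ratio, averaged over three wells, more than 5 SD below the buffer control mean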;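 note: host cells are CHO cells without KCNK3 induction; ratio is peak minus trough fluorescence over baseline then normalized to buffer controls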
# * hit, by the source's call; i = inactive; · = no result given; + = active, no number. Most compounds without a hit are left out; they make up all but 3.1% or so of the library.
SMILES,KCNQ1 pot,KCNK9 inh,KCNQ1 inh,KCNK3 inh,hERG rescue,KCNQ1 inh valid,CHO Tl flux,KCNQ1 ephys val,KCNQ2 inh,KCNQ1 KCNE1 spec,KCNK3 inh conf,KCNK3 noninduced,others
CCN(CC)S(=O)(=O)c1ccc(C(=O)OCC(=O)NCCN2C(=O)CSC2=O)cc1,i,i,i,i,-12.8,·,·,·,·,·,·,·,
CCCCOc1ccc(C(=O)Nc2cccc(-n3cnnn3)c2)cc1OC,i,i,i,i,-8.5,·,·,·,·,·,·,·,
CC1Sc2ccc(S(=O)(=O)N3CCC(C(=O)NCc4ccc(Cl)cc4)CC3)cc2NC1=O (stereo unspecified),i,i,i,i,-2.7,·,·,·,·,·,·,·,
COc1c(Cl)cc(Cl)cc1C(=O)n1nc(C)cc1C,i,i,i,i,-5.2,·,·,·,·,·,·,·,KCNK9 inh conf=i;Kir21 sel=i;HEK293 Tl ctr=i
Cc1cccn2cc(CSc3nnc(Nc4ccc(C(C)C)cc4)s3)nc12,i,i,i,i,-4.7,·,·,·,·,·,·,·,KCNK9 inh conf=i;Kir21 sel=i;HEK293 Tl ctr=i
Cc1ccsc1C(=O)C1CCCN(Cc2cccn2-c2ccc(Cl)cn2)C1 (stereo unspecified),i,i,9*,-9.07*,-25.6,91.5*,0.43,+,71.7%*,57.5%*,127.3*,0.136*,
O=[N+]([O-])c1c(Nc2ccccc2O)cc(Cl)c2nonc12,i,i,21*,-12.2*,-34.6,183.5*,0.2*,·,151.3%*,+,154.3*,0.0763*,
COc1cc(-c2csc(NC3CCCCC3)n2)cc(OC)c1OC,i,i,i,i,-11.8,·,·,·,·,·,·,·,KCNK9 inh conf=i;Kir21 sel=i;HEK293 Tl ctr=i
Cn1c(N2CCN(C(c3ccccc3)c3ccccc3)CC2)nc2ccccc21,i,-14.2*,12*,-12.7*,-14.9,142.5*,0.385,i,142.3%*,+,117.0*,0.157*,KCNK9 inh conf=83.5%*;Kir21 sel=i;HEK293 Tl ctr=i
NC(=O)c1ccsc1NC(=O)COC(=O)Cc1cccc2ccccc12,i,i,9*,-8.92*,-30.9,110.0*,0.314*,·,103.7%*,+,115.7*,i,
CCOc1ccc(C(=O)Nc2cccc(-c3nc4cccnc4o3)c2)cc1Cl,i,-16.4*,9*,-10*,-18.4,135.0*,0.472,i,110.3%*,189.5%*,125.3*,i,KCNK9 inh conf=45.5%*;Kir21 sel=i;HEK293 Tl ctr=i
Cc1ccc(-n2cc(-c3ccccc3)c3c(N4CCN(C)CC4)ncnc32)cc1,i,i,i,i,-17.7,·,·,·,·,·,·,·,
CCCNC(=S)N1CCN(c2nc(C)nc3sc4c(c23)CCCC4)CC1,i,i,8*,-9.54*,-12.7,111.5*,0.41,i,135.3%*,169.5%*,134.0*,0.136*,
CCN(CC)C(=O)Oc1ccc2c(c1)O/C(=C\c1ccco1)C2=O,i,i,i,i,-11.8,·,·,·,·,·,·,·,
Fc1ccc(C2c3cccn3CCN2C(=S)Nc2cccc(F)c2)cc1 (stereo unspecified),i,-7.53*,9*,-10.2*,-16.0,118.5*,0.388,+,116.0%*,182.5%*,134.7*,0.151*,
CC(=O)Nc1ccc(CN2CCCCCCC2)cc1,i,i,i,i,-18.6,·,·,·,·,·,·,·,
Cc1ccnc(N2CCN(C(=O)CSc3nc4ccccc4nc3N3CCC(C)CC3)CC2)c1,i,i,i,i,-14.2,·,·,·,·,·,·,·,KCNK9 inh conf=i;Kir21 sel=i;HEK293 Tl ctr=i
Fc1ccc(C2c3[nH]c4ccccc4c3CCN2Cc2cccn2-c2ncccn2)cc1 (stereo unspecified),i,-7.81*,6*,-14*,-21.7,83.5*,0.44,·,72.0%*,97.0%*,121.3*,0.152*,
CCS(=O)(=O)c1ncc(Cl)c(C(=O)Nc2ccc(S(=O)(=O)N3CCC(C)CC3)cc2)n1,i,-7.02*,6*,-8.81*,-24.9,0.0,0.431,·,i,69.5%*,124.0*,0.118*,
O=c1c2c(nc(NCCO)n1CC1CCCCC1)-c1ccccc1CC21CCCC1,i,-7.4*,6*,-16.3*,3.5,91.0*,0.432,i,104.0%*,i,114.7*,0.158*,
